MrgX1 PAM: human MrgX1 positive allosteric modulation, primary screen. MrgX1-HEK293, Fluo-4 calcium flux, FDSS; active compounds read high. Q96LB2. B-score at 10 µM. 310,000 tested, 0.63% active;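 active = plate-corrected calcium response at least 3 library SD above typical, normal starting fluorescence, not activating the receptor alone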;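 note: compound read alongside a low EC10 to EC30 dose of BAM8-22 agonist; peak minus trough fluorescence over baseline measured at the second addition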
Target sequence (Q96LB2 whole entry, looked up): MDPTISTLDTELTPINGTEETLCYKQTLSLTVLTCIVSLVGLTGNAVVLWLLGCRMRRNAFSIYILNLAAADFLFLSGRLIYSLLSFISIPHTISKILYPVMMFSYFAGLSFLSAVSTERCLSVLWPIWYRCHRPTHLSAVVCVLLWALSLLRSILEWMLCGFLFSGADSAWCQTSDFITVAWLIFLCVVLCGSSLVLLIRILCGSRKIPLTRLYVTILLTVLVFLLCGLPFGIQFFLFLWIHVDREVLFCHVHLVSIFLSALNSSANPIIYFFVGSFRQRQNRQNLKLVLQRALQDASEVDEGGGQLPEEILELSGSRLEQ
MrgX1 agonist: activates human MrgX1 receptor signaling; MrgX1-HEK293 cells, Fluo-4 calcium fluorescence, agonist mode; active compounds read high; B-score at 10 µM; 310,000 tested, 0.44% active; AID 588627;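 active = calcium response B-score plate-corrected fluorescence ratio at least 3 library SD, with starting fluorescence B-score inside 5 SD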
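Assay system: stable human MrgX1 HEK293 cell line. Quantity: 15,000 cells per well. Schedule: cells plated overnight, dye loaded 0.5 h 37 °C, 0.5 h room temperature. Detection: Fluo-4 NW calcium-flux fluorescence, kinetic read. Read-out basis: peak-minus-minimum fluorescence over baseline, converted to B scores. Control set: positive and negative control wells on each plate.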
RGS4 block: human RGS4 inhibition. P49798. HEK293 M3R/RGS4 inducible, Fluo-4 calcium flux; active compounds read high; triggered by carbachol at its EC20. B-score at 10 µM. 310,000 tested, 0.45% active. AID 463165;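 active = B-score, a plate-corrected calcium signal, over three deviations above library mean, with baseline fluorescence within five deviations of library mean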;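 note: RGS4 expression induced by doxycycline in cells with stable M3 receptor; B-score is computed from the integrated fluorescence ratio over baseline after carbachol; higher B-score means a larger calcium signal and so more RGS4 inhibition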
Target sequence (P49798 whole entry, looked up): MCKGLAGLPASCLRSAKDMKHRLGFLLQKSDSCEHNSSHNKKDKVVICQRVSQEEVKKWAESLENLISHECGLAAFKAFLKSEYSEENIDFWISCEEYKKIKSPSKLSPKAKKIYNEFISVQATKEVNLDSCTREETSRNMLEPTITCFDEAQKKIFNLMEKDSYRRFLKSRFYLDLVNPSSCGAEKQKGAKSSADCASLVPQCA
MrgX1 antag: human MrgX1 receptor antagonism, primary screen | Q96LB2 | MRGX1-HEK293 calcium flux, Fluo-4, BAM8-22 antagonism; active compounds read low | B-score at 10 µM | 310,000 tested, 1.3% active | AID 588676;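 active = calcium-response B-score plate-corrected more than 3 library SD below zero, starting fluorescence within 5 deviations, no agonist response on first addition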;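 note: peak minus trough fluorescence over baseline after final BAM8-22 challenge near maximal dose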
RGS4 pot: potentiators or activators of RGS4; 310,000 tested, 0.92% active; B-score at 10 µM; AID 463111; HEK293 M3R/inducible RGS4, carbachol calcium flux Fluo4; active compounds read low;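 active = B-score of the integrated calcium signal more than 4 SD below the library mean, with starting fluorescence not abnormally high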;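 note: negative B-score means reduced calcium response which marks RGS4 activation or potentiation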
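Material: Inducible-RGS4 HEK293 cells carrying M3 receptor; also added: carbachol at ECmax as muscarinic agonist stimulus; incubation: compound preincubation 20 min at room temperature before agonist; signal: Fluo4-AM (2 µM) calcium-flux fluorescence, kinetic read; measure: integrated calcium ratio converted to B score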
* = called active by the depositor; i = inactive; x = no result given. A selection: hits, their analogues and other compounds. The true share with any hit is near 3.5%.

SMILES | MrgX1 PAM | MrgX1 agonist | RGS4 block | MrgX1 antag | RGS4 pot
CN1CCc2c(sc3c2C(=O)NC(c2cccc(OC(=O)c4cccs4)c2)N3)C1 (stereo unspecified) | i | i | i | i | i
Cn1c(=O)cc(OCC(=O)NCCCN2CCN(Cc3ccccc3)CC2)c2ccccc21 | i | i | i | -4.5* | i
COc1ccc(CCC(=O)N(C)CC(=O)Nc2ccc(N3CCOCC3)cc2)cc1 | 11* | i | i | i | i
O=C(Nc1nnc(-c2ccncc2)o1)c1cccc(N2C(=O)CCC2=O)c1 | i | i | i | i | i
Cc1cccc(C)c1NC(=O)COC(=O)c1cccc2c1C(=O)c1ccccc1C2=O | i | i | i | i | i
O=C(c1c(F)cccc1F)N(Cc1ccccn1)C1CCCC1 | i | i | i | i | i
CCOC(=O)C1CCCN(S(=O)(=O)c2ccc(S(=O)(=O)N3CCCC3)cc2)C1 (stereo unspecified) | i | i | i | -5.3* | i
COc1ccc(C(=O)NC(=S)NNC(=O)c2ccccc2C)cc1 | i | 62* | i | i | i
Clc1ccc(-c2nnsc2SCc2ccccc2)cc1 | i | i | i | i | i
Cc1onc(-c2c(F)cccc2Cl)c1C(=O)N1CCc2ccccc2C1 | i | i | i | i | i
O=C(CC(Nc1ccc(F)cc1)c1ccccc1)c1ccccc1 (stereo unspecified) | i | i | i | i | i
Cc1ccc2[nH]c(=O)c(C(c3nnnn3Cc3ccccc3)N3CCc4ccccc43)cc2c1 (stereo unspecified) | i | i | i | i | i
Cc1ccc(-n2c3nc(=O)n(C)c(=O)c-3cc3ccccc32)cc1 | i | i | i | i | -8*
Cc1ccc(-n2nnnc2-c2cccc(C)c2)cc1 | i | i | i | i | i
COc1cc(/C=C2/C(=O)NN(c3ccc(Cl)cc3)C2=O)cc(Br)c1O | i | 33* | i | i | i
CC[C@H]1CC2CN3CCc4c([nH]c5c([C@H]6C[C@H]7[C@H](CC)CN(C)[C@@H](Cc8c6[nH]c6ccccc86)[C@H]7C(=O)OC)c(OC)ccc45)C(C(=O)OC)(C2)C13 | i | i | 8.8* | i | i
COc1cccc(N2C(=O)C3CCCN3C2=S)c1 (stereo unspecified) | i | i | i | i | i
CCSC1(SCC)N=C(N)C2(C#N)C(c3ccc(F)cc3)C12C#N (stereo unspecified) | i | 29* | i | i | i
CC(=O)N1CCC(C(=O)NCCOc2ccc(C)cc2)CC1 | i | i | i | i | i
CC1(NC(=O)CC[N+](C)(C)CCO)CS(=O)(=O)CC1S(=O)(=O)[O-] (stereo unspecified) | i | i | i | -5.3* | i
c1coc(-c2nc(-c3ccco3)c(-c3ccco3)nc2-c2ccco2)c1 | i | i | i | i | i
CC(=O)Nc1ccc(S(=O)(=O)Nc2cc(C)cn(Cc3ccccc3)c2=O)cc1 | i | i | i | i | i
COc1ccccc1/C=C/C(=O)Nc1nc(N)n(-c2ccccc2)n1 | i | i | i | i | i
O=C(NCCCn1ccnc1)C(=O)NCC1OCCCN1S(=O)(=O)c1ccccc1 (stereo unspecified) | i | i | i | i | i
Cn1c(=O)c(C(=O)NNC(=O)c2ccccc2Cl)c(O)c2ccccc21 | i | 29* | i | i | i
SMILES | MrgX1 PAM | MrgX1 agonist | RGS4 block | MrgX1 antag | RGS4 pot
Cc1cccc2cc3c(NC(=O)C(C)(C)C)nn(CC(C)C)c3nc12 | i | i | i | i | i
O=C1Nc2ccccc2C1(O)C/C(=N/O)c1ccccc1 (stereo unspecified) | i | i | i | -7.5* | i
COc1ccc2nc(NC(=O)C3CCCO3)sc2c1 (stereo unspecified) | i | i | i | i | i
COc1ccc(NC(=O)C/C(C)=N/NC(=O)COc2ccc(OC)cc2)cc1 | i | i | i | i | i
N#Cc1c(-c2ccc(F)cc2)cc(-c2cccnc2)nc1N | i | i | i | i | i
CCn1c(=NC(=O)c2ccc(S(=O)(=O)N(C)C)cc2)sc2cccc(OC)c21 | i | i | i | i | -7.2*
NC(=O)NC(=O)C(Nc1ccc(N2CCCCC2)cc1)c1ccccc1 (stereo unspecified) | i | i | i | i | -9.1*
CC(/C=N/NC(=O)c1ccc(Cn2cc([N+](=O)[O-])cn2)o1)=C\c1ccccc1 | i | i | i | -5.4* | i
CCCCn1c(=O)nc2n(-c3ccccc3)c3ccccc3cc-2c1=O | i | i | i | i | -9.7*
Cc1ccc(-n2c(SCC(=O)N3CCCC3)nc3c(c2=O)SCC3)cc1 | i | i | i | -4.9* | i
[S-]C(=Nc1ccc(Cl)cc1)N[n+]1ccccc1 | i | i | i | i | i
Cc1cc(NS(=O)(=O)c2ccc(NC(=O)Nc3cccc(C(F)(F)F)c3)cc2)no1 | i | i | i | i | i
CCOc1ccc(NC(=O)c2cc(=O)[nH]c3ccccc23)cc1 | i | i | i | i | i
COc1ccc(C(=O)NCc2nnc(SC)n2Cc2ccccc2)cc1 | i | i | i | i | i
COc1ccc(OCCCC(=O)Nc2cccc([N+](=O)[O-])c2C)cc1 | i | i | i | i | i
COc1cccc(-c2ccc(NC(=O)C3CCCN(Cc4cnc(C)n4C)C3)cc2)c1 (stereo unspecified) | i | i | i | i | -7.1*
COC(=O)c1cccc(Cn2c(Cl)c(/C=N/Nc3ccccc3C)sc2=O)c1 | i | i | i | -8.1* | i
COc1ccc(CNC(=O)COc2cccnc2[N+](=O)[O-])cc1OC | 6.9* | i | i | i | i
CNc1ccc(Br)cc(C(=O)/C=C/c2cccc(OC)c2OC)c1=O | i | i | i | -4.8* | i
Cc1c(C(=O)NC(C)CN2CCCCC2)oc2ccccc12 (stereo unspecified) | i | i | i | i | i
CCCc1ccc(/C=C2\C(=O)c3ccccc3C(O)=C2C(=O)OCC)cc1 | i | i | i | -7* | i
CCOC(=O)NC(=O)CSc1nc(-c2ccc(C)c(C)c2)cn1-c1ccccc1 | i | i | i | i | i
Cc1ccccc1Nc1nc(-c2cccnc2)nc2ccccc12 | i | 42* | i | i | -7.2*
C=CCOc1ccccc1/C=c1\sc2nc(=O)c(C)nn2c1=O | i | 28* | i | i | i
O=C(/C=C/c1ccccc1)Nc1cccc(C(=O)O)c1 | i | i | i | -5.6* | i
Cc1ccc(-c2noc(-c3cc(C(C)(C)C)nn3Cc3ccccc3)n2)cc1 | i | i | i | -6.8* | i
